In ChEMBL document CHEMBL3804761, “Synthesis of a stable and orally bioavailable englerin analogue” (Bioorg Med Chem Lett, 2016):

What was measured:
Type in all cases: functional
[1] = Growth inhibition of human HL-60(TB) cells incubated for 48 hrs by sulforhodamine B assay; settings: HL-60, 48 h; for CC50: read-out: pLC50 (the source's name) (converted); for TGI: read-out: pTGI (converted)
How it was run: (§1)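 NCI 60-cell-line panel, standard protocol. Cells exposed to compound for two days, growth read by sulforhodamine B staining. Tested at five 10-fold dilutions, top concentration 100 µM, to give dose-response curves.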

[2] = Growth inhibition of human BT549 cells incubated for 48 hrs by sulforhodamine B assay; settings: BT-549, 48 h; for CC50: read-out: pLC50 (the source's name) (converted); for TGI: read-out: pTGI (converted); how it was run: as §1
[3] = Growth inhibition of human RXF393 cells assessed as cell growth at 10 uM incubated for 48 hrs by sulforhodamine B assay relative to control; settings: RXF 393, 48 h, read-out: Activity
How it was run: (§2)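 Run in the standard NCI 60-cell-line screen. Cells were exposed to drug for two days, and the read-out was sulforhodamine B staining. Compound was tested at a single final concentration of 10 µM in every line, and results are reported as growth percent.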

[4] = tested on: M14; test: Growth inhibition of human M14 cells incubated for 48 hrs by sulforhodamine B assay; settings: M14, 48 h; for TGI: read-out: pTGI (converted); how it was run: as §1
[5] = Growth inhibition of human OVCAR4 cells incubated for 48 hrs by sulforhodamine B assay; settings: OVCAR-4, 48 h; for TGI: read-out: pTGI (converted); how it was run: as §1
[6] = Growth inhibition of human HCT116 cells assessed as cell growth at 10 uM incubated for 48 hrs by sulforhodamine B assay relative to control; settings: HCT-116, 48 h, read-out: Activity; how it was run: as §2
[7] = tested on: SK-MEL-28; test: Growth inhibition of human SK-MEL-28 cells assessed as cell growth at 10 uM incubated for 48 hrs by sulforhodamine B assay relative to control; settings: SK-MEL-28, 48 h, read-out: Activity; how it was run: as §2
[8] = tested on: SR; test: Growth inhibition of human SR cells incubated for 48 hrs by sulforhodamine B assay; settings: for TGI: read-out: pTGI (converted)
How it was run: (§3)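 Tested in the standard NCI 60-cell-line protocol with two-day drug exposure and a sulforhodamine B endpoint. Compounds were first screened at a single final concentration of 10 µM, reported as growth percent. They were then run as five 10-fold dilutions starting from a high concentration of 100 µM to give dose-response curves.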

[9] = tested on: T47D; test: Growth inhibition of human T47D cells incubated for 48 hrs by sulforhodamine B assay; settings: for CC50: read-out: pLC50 (the source's name) (converted); for TGI: read-out: pTGI (converted); how it was run: as §3
[10] = Growth inhibition of human OVCAR5 cells assessed as cell growth at 10 uM incubated for 48 hrs by sulforhodamine B assay relative to control; settings: OVCAR-5, 48 h, read-out: Activity; how it was run: as §2
[11] = tested on: SN12C; test: Growth inhibition of human SN12C cells assessed as cell growth at 10 uM incubated for 48 hrs by sulforhodamine B assay relative to control; settings: read-out: Activity; how it was run: as §2
[12] = tested on: NCI/ADR-RES; test: Growth inhibition of human NCI/ADR-RES cells assessed as cell growth at 10 uM incubated for 48 hrs by sulforhodamine B assay relative to control; settings: read-out: Activity; how it was run: as §2
[13] = Growth inhibition of human UACC257 cells assessed as cell growth at 10 uM incubated for 48 hrs by sulforhodamine B assay relative to control; settings: UACC-257, 48 h, read-out: Activity
How it was run: (§4)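 NCI 60-cell line standard protocol, one-dose screen: single final concentration 10 µM, 2-day drug exposure, sulforhodamine B (SRB) endpoint; read-out is growth percent relative to untreated control.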

[14] = Growth inhibition of human HL-60(TB) cells assessed as cell growth at 10 uM incubated for 48 hrs by sulforhodamine B assay relative to control; settings: HL-60, 48 h, read-out: Activity
How it was run: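 Single-dose screen in the NCI 60-cell-line panel at one final concentration of 10 µM. Two-day drug exposure with a sulforhodamine B endpoint. Values are growth percent for each cell line.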

[15] = tested on: KM12; test: Growth inhibition of human KM12 cells assessed as cell growth at 10 uM incubated for 48 hrs by sulforhodamine B assay relative to control; settings: KM12, 48 h, read-out: Activity; how it was run: as §2
[16] = tested on: NCI-H460; test: Growth inhibition of human NCI-H460 cells incubated for 48 hrs by sulforhodamine B assay; settings: NCI-H460, 48 h; for CC50: read-out: pLC50 (the source's name) (converted); for TGI: read-out: pTGI (converted); how it was run: as §1
[17] = tested on: SK-MEL-2; test: Growth inhibition of human SK-MEL-2 cells incubated for 48 hrs by sulforhodamine B assay; settings: SK-MEL-2, 48 h; for TGI: read-out: pTGI (converted); how it was run: as §1
[18] = Growth inhibition of human Hs 578T cells assessed as cell growth at 10 uM incubated for 48 hrs by sulforhodamine B assay relative to control; settings: read-out: Activity
[19] = tested on: NCI-H522; test: Growth inhibition of human NCI-H522 cells assessed as cell growth at 10 uM incubated for 48 hrs by sulforhodamine B assay relative to control; settings: NCI-H522, 48 h, read-out: Activity; how it was run: as §2
[20] = tested on: MDA-MB-468; test: Growth inhibition of human MDA-MB-468 cells incubated for 48 hrs by sulforhodamine B assay; settings: MDA-MB-468, 48 h; for CC50: read-out: pLC50 (the source's name) (converted); for TGI: read-out: pTGI (converted); how it was run: as §1
[21] = tested on: NCI/ADR-RES; test: Growth inhibition of human NCI/ADR-RES cells incubated for 48 hrs by sulforhodamine B assay; settings: for TGI: read-out: pTGI (converted); how it was run: as §1
[22] = Growth inhibition of human RPMI8226 cells incubated for 48 hrs by sulforhodamine B assay; settings: RPMI-8226, 48 h; for CC50: read-out: pLC50 (the source's name) (converted); for TGI: read-out: pTGI (converted); how it was run: as §1
[23] = Growth inhibition of human UACC62 cells assessed as cell growth at 10 uM incubated for 48 hrs by sulforhodamine B assay relative to control; settings: UACC-62, 48 h, read-out: Activity; how it was run: as §4
[24] = tested on: NCI-H23; test: Growth inhibition of human NCI-H23 cells assessed as cell growth at 10 uM incubated for 48 hrs by sulforhodamine B assay relative to control; settings: NCI-H23, 48 h, read-out: Activity; how it was run: as §2
[25] = tested on: SK-MEL-5; test: Growth inhibition of human SK-MEL-5 cells assessed as cell growth at 10 uM incubated for 48 hrs by sulforhodamine B assay relative to control; settings: SK-MEL-5, 48 h, read-out: Activity; how it was run: as §2
[26] = Growth inhibition of human SNB75 cells assessed as cell growth at 10 uM incubated for 48 hrs by sulforhodamine B assay relative to control; settings: SNB-75, 48 h, read-out: Activity; how it was run: as §2
[27] = Growth inhibition of human SF268 cells incubated for 48 hrs by sulforhodamine B assay; settings: SF-268, 48 h; for TGI: read-out: pTGI (converted); how it was run: as §1
[28] = Growth inhibition of human IGROV1 cells assessed as cell growth at 10 uM incubated for 48 hrs by sulforhodamine B assay relative to control; settings: IGROV-1, 48 h, read-out: Activity; how it was run: as §2
[29] = Growth inhibition of human SNB75 cells incubated for 48 hrs by sulforhodamine B assay; settings: SNB-75, 48 h; for TGI: read-out: pTGI (converted); how it was run: as §3

CC(C)[C@@]12C[C@@H](NC(=O)CO)[C@@](C)(O1)[C@@H]1CC[C@@H](C)[C@H]1[C@@H]2OC(=O)c1ccc2ccccc2c1
GI50 [1]: 20.4 µM | CC50 [1]: 87.1 µM | TGI [1]: 41.7 µM | GI50 [2]: 14.8 µM | CC50 [2]: 57.5 µM | TGI [2]: 28.8 µM | growth at 10 µM [3]: 61.6% | GI50 [4]: 16.6 µM | LC50 [4]: 58.9 µM | TGI [4]: 31.6 µM | GI50 [5]: 16.2 µM | LC50 (concentration killing 50% of cells) [5]: 61.7 µM | TGI [5]: 31.6 µM | growth at 10 µM [6]: 75.7% | growth at 10 µM [7]: 93.2% | GI50 [8]: 17.8 µM | LC50 [8]: 81.3 µM | TGI [8]: 38 µM | GI50 [9]: 14.8 µM | CC50 [9]: 56.2 µM | TGI [9]: 28.8 µM | growth at 10 µM [10]: 84.5% | growth at 10 µM [11]: 66.7% | growth at 10 µM [12]: 46.8% | growth at 10 µM [13]: 101% | growth at 10 µM [14]: 99.3% | growth at 10 µM [15]: 94.5% | GI50 [16]: 20.4 µM | CC50 [16]: 79.4 µM | TGI [16]: 40.7 µM | GI50 [17]: 17 µM | LC50 [17]: 60.3 µM | TGI [17]: 31.6 µM | growth at 10 µM [18]: -18.3% | growth at 10 µM [19]: 77.7% | GI50 [20]: 14.8 µM | CC50 [20]: 57.5 µM | TGI [20]: 28.8 µM | GI50 [21]: 11 µM | LC50 [21]: 57.5 µM | TGI [21]: 25.1 µM | GI50 [22]: 14.5 µM | CC50 [22]: 85.1 µM | TGI [22]: 35.5 µM | growth at 10 µM [23]: 85% | growth at 10 µM [24]: 80.2% | growth at 10 µM [25]: 93.5% | growth at 10 µM [26]: 72.7% | GI50 [27]: 13.5 µM | LC50 (lethal concentration, 50% net cell kill) [27]: 57.5 µM | TGI [27]: 28.2 µM | growth at 10 µM [28]: 94.3% | GI50 [29]: 13.2 µM | LC50 [29]: 56.2 µM | TGI [29]: 27.5 µM

CC(C)[C@@]12C[C@@H](NC(=O)CO)[C@@](C)(O1)[C@@H]1CC[C@@H](C)[C@H]1[C@@H]2OC(=O)/C=C/c1ccccc1
GI50 [1]: 14.5 µM | CC50 [1]: > 50.1 µM | TGI [1]: 37.2 µM | GI50 [2]: 6.92 µM | CC50 [2]: > 50.1 µM | TGI [2]: 25.1 µM | growth at 10 µM [3]: 63.3% | GI50 [4]: 16.6 µM | LC50 [4]: > 50.1 µM | TGI [4]: > 50.1 µM | GI50 [5]: 17.8 µM | LC50 (concentration killing 50% of cells) [5]: > 50.1 µM | TGI [5]: > 50.1 µM | growth at 10 µM [6]: 85.8% | growth at 10 µM [7]: 112% | GI50 [8]: 13.5 µM | LC50 [8]: > 50.1 µM | TGI [8]: 37.2 µM | GI50 [9]: 19.1 µM | CC50 [9]: > 50.1 µM | TGI [9]: > 50.1 µM | growth at 10 µM [10]: 93% | growth at 10 µM [11]: 48.8% | growth at 10 µM [12]: 42.9% | growth at 10 µM [13]: 104% | growth at 10 µM [14]: 91.7% | growth at 10 µM [15]: 111% | GI50 [16]: 17 µM | CC50 [16]: > 50.1 µM | TGI [16]: > 50.1 µM | GI50 [17]: 14.8 µM | LC50 [17]: > 50.1 µM | TGI [17]: 37.2 µM | growth at 10 µM [18]: 9% | growth at 10 µM [19]: 76.9% | GI50 [20]: 12.3 µM | CC50 [20]: > 50.1 µM | TGI [20]: > 50.1 µM | GI50 [21]: 3.47 µM | LC50 [21]: > 50.1 µM | TGI [21]: > 50.1 µM | GI50 [22]: 11.5 µM | CC50 [22]: > 50.1 µM | TGI [22]: 42.7 µM | growth at 10 µM [23]: 92.1% | growth at 10 µM [24]: 81.9% | growth at 10 µM [25]: 90.6% | growth at 10 µM [26]: 59.6% | GI50 [27]: 14.8 µM | LC50 (lethal concentration, 50% net cell kill) [27]: > 50.1 µM | TGI [27]: > 50.1 µM | growth at 10 µM [28]: 106% | GI50 [29]: 9.77 µM | LC50 [29]: > 50.1 µM | TGI [29]: 43.7 µM
